Among the data in ChEMBL document CHEMBL1134489, “Enantioselective syntheses of dopaminergic (R)- and (S)-benzyltetrahydroisoquinolines” (J Med Chem, 2001) are IC50 values, retold here.

Each structure is given as a SMILES string. Bounds are passed on as bounds.

In one assay the target is D(1A) dopamine receptor (Rattus norvegicus, UniProt P18901). The assay is described as follows: Inhibition of [3H]-SCH- 23390 binding to the rat striatal membranes. The class given is cell membranes, Membrane. In a few lines:
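Striatal membranes washed twice at 20000g, resuspended in Tris with 5 mM MgSO4, 0.5 mM EDTA, 0.02% ascorbic acid, sonicated. Membranes (100 µg protein) incubated 1 h at 25 °C with 0.25 nM [3H]SCH 23390 and test drug. Nonspecific binding defined with 30 µM SK&F 38393. Filtration, then scintillation counting. IC50 from curves of 4-11 concentrations, 4-6 determinations per concentration.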

The target in a further assay is D(2) dopamine receptor (Rattus norvegicus, UniProt P61169). In words: Inhibition of [3H]-Raclopride binding to the rat striatal membranes. The assay is classed as cell membranes, Membrane. The method, boiled down: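 Rat striatum homogenized in 50 mM Tris-HCl pH 7.4, washed four times by centrifugation at 20000g, resuspended in Tris with 120 mM NaCl, 5 mM KCl, 1 mM CaCl2, 1 mM MgCl2, 0.1% ascorbic acid. Membranes (200 µg protein) incubated 1 h at 25 °C with 0.5 nM [3H]raclopride plus drug. Nonspecific binding defined with 50 µM apomorphine. Filtration, scintillation counting. IC50 from 4-11 concentrations, 4-6 determinations each.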

Assay [1] deals with Sodium-dependent dopamine transporter (Rattus norvegicus, UniProt P23977). The assay is described as follows: Inhibition of [3H]dopamine uptake in rat striatal synaptosomes. The class given is subcellular, Brain. In a few lines: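 Synaptosomes from male Wistar rat striatum (sucrose homogenate, 1000g then 15000g pellet) in oxygenated Krebs-Ringer pH 7.6. Preincubated 5 min with 10 µM pargyline, then 5 min with 2 nM final [3H]dopamine. Stopped by ice-cold dilution and filtration. Retained radioactivity counted by liquid scintillation. IC50 from curves with 4-11 concentrations, 4-6 determinations each.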
Sequence of Sodium-dependent dopamine transporter (P23977 whole entry): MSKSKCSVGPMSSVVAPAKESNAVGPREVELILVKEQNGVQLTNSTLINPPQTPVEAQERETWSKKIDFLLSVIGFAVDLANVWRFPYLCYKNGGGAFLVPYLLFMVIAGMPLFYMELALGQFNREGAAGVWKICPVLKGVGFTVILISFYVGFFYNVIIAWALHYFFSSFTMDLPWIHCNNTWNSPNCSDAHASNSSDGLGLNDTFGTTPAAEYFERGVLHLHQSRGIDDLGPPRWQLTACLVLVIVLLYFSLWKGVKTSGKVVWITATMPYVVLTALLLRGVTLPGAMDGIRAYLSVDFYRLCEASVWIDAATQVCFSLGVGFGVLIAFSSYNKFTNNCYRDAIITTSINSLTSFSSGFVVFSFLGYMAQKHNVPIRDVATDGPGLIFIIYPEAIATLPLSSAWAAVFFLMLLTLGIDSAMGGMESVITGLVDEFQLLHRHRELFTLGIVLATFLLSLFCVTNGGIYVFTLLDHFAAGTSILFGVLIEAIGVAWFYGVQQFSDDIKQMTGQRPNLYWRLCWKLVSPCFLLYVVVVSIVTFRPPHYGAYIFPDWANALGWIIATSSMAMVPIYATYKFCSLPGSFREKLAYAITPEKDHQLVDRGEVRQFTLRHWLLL

Sequence of D(1A) dopamine receptor (P18901 whole entry): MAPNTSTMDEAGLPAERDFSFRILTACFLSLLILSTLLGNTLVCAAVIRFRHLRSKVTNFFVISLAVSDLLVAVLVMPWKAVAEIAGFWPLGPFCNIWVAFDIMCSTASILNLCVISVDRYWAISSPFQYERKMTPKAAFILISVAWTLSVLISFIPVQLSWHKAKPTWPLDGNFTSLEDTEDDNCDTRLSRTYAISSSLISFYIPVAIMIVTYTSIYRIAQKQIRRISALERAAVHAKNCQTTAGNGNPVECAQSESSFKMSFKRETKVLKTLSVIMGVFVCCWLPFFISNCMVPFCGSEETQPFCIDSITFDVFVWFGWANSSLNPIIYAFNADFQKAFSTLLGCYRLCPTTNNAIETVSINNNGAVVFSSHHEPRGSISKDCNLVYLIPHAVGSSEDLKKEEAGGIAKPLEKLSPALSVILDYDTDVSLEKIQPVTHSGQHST
Sequence of D(2) dopamine receptor (P61169 whole entry): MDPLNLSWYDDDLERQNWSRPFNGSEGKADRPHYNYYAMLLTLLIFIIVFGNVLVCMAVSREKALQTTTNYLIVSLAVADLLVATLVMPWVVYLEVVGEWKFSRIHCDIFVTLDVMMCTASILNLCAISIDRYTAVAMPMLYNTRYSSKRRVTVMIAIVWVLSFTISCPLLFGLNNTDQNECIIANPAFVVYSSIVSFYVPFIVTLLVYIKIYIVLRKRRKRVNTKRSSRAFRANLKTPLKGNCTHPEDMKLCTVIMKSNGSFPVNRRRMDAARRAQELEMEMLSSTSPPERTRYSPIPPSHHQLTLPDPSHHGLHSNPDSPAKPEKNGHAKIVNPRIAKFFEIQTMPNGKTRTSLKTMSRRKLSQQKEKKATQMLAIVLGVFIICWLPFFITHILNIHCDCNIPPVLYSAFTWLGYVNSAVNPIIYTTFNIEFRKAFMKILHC

With `CCCN1CCc2cc3c(cc2[C@@H]1Cc1ccccc1)OCO3`, the IC50 on D(1A) dopamine receptor was 51.9 µM; at D(2) dopamine receptor it was 21.9 µM; in assay [1] it was 20.3 µM.

`CCCN1CCc2cc(O)c(O)cc2[C@H]1Cc1ccccc1`: the half-inhibitory concentration (IC50) is above 100 µM at D(1A) dopamine receptor, 61.2 µM on D(2) dopamine receptor and 91.5 µM in assay [1].

Consider `CCCN1CCc2cc(O)c(O)cc2[C@@H]1Cc1ccccc1`, for which the values for the IC50 (at D(1A) dopamine receptor; at D(2) dopamine receptor; in assay [1]) were 16.6 µM, 14.7 µM and 64.8 µM, respectively.

Regarding `c1ccc(C[C@H]2NCCc3cc4c(cc32)OCO4)cc1`, the IC50 at D(1A) dopamine receptor is above 100 µM; on D(2) dopamine receptor it was 53.1 µM; in assay [1], 6.8 µM.

Regarding `c1ccc(C[C@@H]2NCCc3cc4c(cc32)OCO4)cc1`, the IC50 at D(1A) dopamine receptor is 23.9 µM; at D(2) dopamine receptor, 4 µM; in assay [1], 3.6 µM.

Turning to `CCCN1CCc2cc3c(cc2[C@H]1Cc1ccccc1)OCO3`, the IC50 on D(1A) dopamine receptor was above 100 µM; at D(2) dopamine receptor it was above 100 µM; in assay [1], 43.6 µM.
